Data from ChEMBL document CHEMBL4190252, “Synthesis, antitumor activity and CDK1 inhibiton of new thiazole nortopsentin analogues” (Eur J Med Chem, 2017).
Active and inactive are the calls of the source. The calls are words filed in the database; no cut-off is given here.

Assays:
KM12 = experiment: Growth inhibition of human KM12 cells incubated for 48 hrs by sulforhodamine B assay; format: functional; conditions: KM12, 48 h
Summary of the method: (§1)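 NCI full panel screen: five 10-fold dilutions (10^-4–10^-8 M). GI50 is the molar concentration giving 50% inhibition of net cell growth.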

Hs-578T = experiment: Growth inhibition of human Hs 578T cells incubated for 48 hrs by sulforhodamine B assay; format: functional; summary of the method: as §1
MCF7 [1] = experiment: Cell cycle arrest in human MCF7 cells assessed as reduction in accumulation at S phase at GI50 concentration after 48 hrs by propidium iodide-staining based flow cytometry; format: functional
Summary of the method: (§2)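 Cells were trypsinized, washed in cold PBS, and 1 x 10^6 cells stained with 20 µg/ml PI plus 200 µg/ml RNase for 30 min at room temperature in the dark. At least 1x 10^4 cells were analysed by flow cytometry. Mean±SD of three experiments in triplicate.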

LOX IMVI = experiment: Growth inhibition of human LOXIMVI cells incubated for 48 hrs by sulforhodamine B assay; format: functional; summary of the method: as §1
MCF7 [2] = experiment: Cell cycle arrest in human MCF7 cells assessed as reduction in accumulation at G0/G1 phase at GI50 concentration after 48 hrs by propidium iodide-staining based flow cytometry; format: functional; summary of the method: as §2
NCI-H522 = experiment: Growth inhibition of human NCI-H522 cells incubated for 48 hrs by sulforhodamine B assay; format: functional; conditions: NCI-H522, 48 h; summary of the method: as §1
BT-549 = experiment: Growth inhibition of human BT549 cells incubated for 48 hrs by sulforhodamine B assay; format: functional; conditions: BT-549, 48 h; summary of the method: as §1
ACHN = experiment: Growth inhibition of human ACHN cells incubated for 48 hrs by sulforhodamine B assay; format: functional; summary of the method: as §1
SF-295 = experiment: Growth inhibition of human SF295 cells incubated for 48 hrs by sulforhodamine B assay; format: functional; conditions: SF-295, 48 h; summary of the method: as §1
PC-3 = experiment: Growth inhibition of human PC3 cells incubated for 48 hrs by sulforhodamine B assay; format: functional; conditions: PC-3, 48 h; summary of the method: as §1
CCRF-CEM = experiment: Growth inhibition of human CCRF-CEM cells incubated for 48 hrs by sulforhodamine B assay; format: functional; summary of the method: as §1
SR = experiment: Growth inhibition of human SR cells incubated for 48 hrs by sulforhodamine B assay; format: functional
Summary of the method: (§3)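 NCI full-panel human tumour cell screen. Cells were exposed to five 10-fold dilutions from 10^-4 to 10^-8 M. GI50 is the molar concentration giving 50% inhibition of net cell growth, and a mean graph midpoint was calculated across the panel.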

EKVX = experiment: Growth inhibition of human EKVX cells incubated for 48 hrs by sulforhodamine B assay; format: functional; summary of the method: as §1
RPMI-8226 = experiment: Growth inhibition of human RPMI8226 cells incubated for 48 hrs by sulforhodamine B assay; format: functional; conditions: RPMI-8226, 48 h; summary of the method: as §1
NCI-H23 = experiment: Growth inhibition of human NCI-H23 cells incubated for 48 hrs by sulforhodamine B assay; format: functional; conditions: NCI-H23, 48 h; summary of the method: as §1
HT-29 = experiment: Growth inhibition of human HT-29 cells incubated for 48 hrs by sulforhodamine B assay; format: functional; conditions: HT-29, 48 h; summary of the method: as §1
SK-MEL-2 = experiment: Growth inhibition of human SK-MEL-2 cells incubated for 48 hrs by sulforhodamine B assay; format: functional; conditions: SK-MEL-2, 48 h; summary of the method: as §3
NCI/ADR-RES = experiment: Growth inhibition of human NCI/ADR-RES cells incubated for 48 hrs by sulforhodamine B assay; format: functional; summary of the method: as §1
T47D = experiment: Growth inhibition of human T47D cells incubated for 48 hrs by sulforhodamine B assay; format: functional; summary of the method: as §3
MCF7 [3] = experiment: Growth inhibition of human MCF7 cells incubated for 48 hrs by sulforhodamine B assay; format: functional; conditions: MCF7, 48 h; summary of the method: as §1
MDA-MB-468 = experiment: Growth inhibition of human MDA-MB-468 cells incubated for 48 hrs by sulforhodamine B assay; format: functional; conditions: MDA-MB-468, 48 h; summary of the method: as §1
UACC-257 = experiment: Growth inhibition of human UACC257 cells incubated for 48 hrs by sulforhodamine B assay; format: functional; conditions: UACC-257, 48 h; summary of the method: as §3
COLO 205 = experiment: Growth inhibition of human COLO205 cells incubated for 48 hrs by sulforhodamine B assay; format: functional; conditions: COLO 205, 48 h; summary of the method: as §1
SNB-19 = experiment: Growth inhibition of human SNB19 cells incubated for 48 hrs by sulforhodamine B assay; format: functional; conditions: SNB-19, 48 h; summary of the method: as §3
SN12C = experiment: Growth inhibition of human SN12C cells incubated for 48 hrs by sulforhodamine B assay; format: functional; summary of the method: as §3
A498 = experiment: Growth inhibition of human A498 cells incubated for 48 hrs by sulforhodamine B assay; format: functional; conditions: A498, 48 h; summary of the method: as §1
Caco-2 = experiment: Cytotoxicity against human Caco2 cells assessed as reduction in cell viability after 72 hrs by MTT assay; format: cell-based; conditions: caco-2, 72 h
Summary of the method: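 Caco-2 cells grown in RPMI with 10% FBS and L-glutamine, then treated 15 days after confluence, once differentiated into normal intestinal-like cells. Seeded at 2 × 10^4 cells/well and exposed 72 h to 5–100 µM, DMSO 0.1% vehicle. MTT 2 h at 37 °C, formazan in DMSO, absorbance 570 nm. Vehicle control = 100%; LC50 from viability-versus-concentration plot. At least three experiments in triplicate.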

SF-539 = experiment: Growth inhibition of human SF539 cells incubated for 48 hrs by sulforhodamine B assay; format: functional; conditions: SF-539, 48 h; summary of the method: as §1
SW-620 = experiment: Growth inhibition of human SW620 cells incubated for 48 hrs by sulforhodamine B assay; format: functional; conditions: SW-620, 48 h; summary of the method: as §3
MCF7 [4] = experiment: Induction of apoptosis in human MCF7 cells assessed as late apoptotic cells at 2 x 10^-6 M after 72 hrs by Annexin V/propidium iodide double staining-based flow cytometry (reference value: 0%); format: functional
Summary of the method: (§4)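 MCF-7 cells were grown in RPMI with 10% FBS, 2 mM L-glutamine and antibiotics at 37 °C in 5% CO2. They were seeded at 2.0 x 10^5 cells/cm2 in triplicate, left to adhere overnight, then treated for 72 h; DMSO 0.1% served as vehicle. Trypsinised cells at 2.0 x 10^5/mL were stained with annexin V-FITC and PI for 15 min at room temperature in the dark. At least 1.0 x 10^4 cells were gated into viable, early apoptotic, late apoptotic and necrotic quadrants.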

[5] = Selectivity index, ratio of LC50 for human Caco2 cells to GI50 for human MCF7 cells; format: toxicity; conditions: Caco2 cells (LC50) and MCF7 cells (GI50), read-out: Selectivity Index
Summary of the method: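 Caco-2 cells were differentiated to a normal intestinal-like state for 15 days after confluence, seeded at 2 x 10^4 cells/well in RPMI, and treated with 5–100 µM for 72 h. MTT was added for 2 h at 37 °C, formazan was dissolved in DMSO and read at 570 nm. LC50 came from viability-versus-concentration plots, with at least three experiments in triplicate. SI is the Caco-2 LC50 divided by the MCF-7 GI50.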

MCF7 [6] = experiment: Induction of apoptosis in human MCF7 cells assessed as viable cells at 2 x 10^-6 M after 72 hrs by Annexin V/propidium iodide double staining-based flow cytometry (reference value: 98.9%); format: functional; conditions: MCF7, 72 h, read-out: Activity; summary of the method: as §4

SMILES: COCCn1cc(-c2nc(-c3c[nH]c4ncccc34)cs2)c2cc(OC)ccc21
- GI50 (KM12): 0.16 µM
- GI50 (Hs-578T): 2.07 µM
- Activity (MCF7 [1]): Active
- GI50 (LOX IMVI): 3.69 µM
- Activity (MCF7 [2]): Active
- GI50 (NCI-H522): 5.18 µM
- GI50 (BT-549): 2.38 µM
- GI50 (ACHN): 3.08 µM
- GI50 (SF-295): 2.7 µM
- GI50 (PC-3): 4.22 µM
- GI50 (CCRF-CEM): 6.7 µM
- GI50 (SR): 1.28 µM
- GI50 (EKVX): 0.07 µM
- GI50 (RPMI-8226): 7.09 µM
- GI50 (NCI-H23): 1.63 µM
- GI50 (HT-29): 4.31 µM
- GI50 (SK-MEL-2): 3.56 µM
- GI50 (NCI/ADR-RES): 3.07 µM
- GI50 (T47D): 0.04 µM
- GI50 (MCF7 [3]): 0.05 µM
- GI50 (MDA-MB-468): 0.03 µM
- GI50 (UACC-257): 4.26 µM
- GI50 (COLO 205): 5.03 µM
- GI50 (SNB-19): 9.71 µM
- GI50 (SN12C): 5.51 µM
- GI50 (A498): 1.87 µM
- LC50 (Caco-2): < 100 µM
- GI50 (SF-539): 3.99 µM
- GI50 (SW-620): 4.5 µM

SMILES: COCCn1cc(-c2csc(-c3c[nH]c4ccc(F)cc34)n2)c2cccnc21
- Activity (MCF7 [4]): 0%
- GI50 (KM12): 1.77 µM
- GI50 (Hs-578T): 8.82 µM
- Activity (MCF7 [1]): Active
- GI50 (LOX IMVI): 3.44 µM
- Activity (MCF7 [2]): Active
- GI50 (NCI-H522): 2.19 µM
- GI50 (BT-549): 4.26 µM
- GI50 (ACHN): 5.27 µM
- GI50 (SF-295): 3.2 µM
- GI50 (PC-3): 5.06 µM
- GI50 (SR): 3.24 µM
- GI50 (EKVX): 1.98 µM
- selectivity ratio [5]: 46
- GI50 (NCI-H23): 3.88 µM
- viability at 2 µM (MCF7 [6]): 70.7%
- GI50 (HT-29): 2.9 µM
- GI50 (SK-MEL-2): 3.89 µM
- GI50 (NCI/ADR-RES): 2.17 µM
- GI50 (T47D): 0.65 µM
- GI50 (MCF7 [3]): 2.09 µM
- GI50 (MDA-MB-468): 2.44 µM
- GI50 (COLO 205): 2.69 µM
- GI50 (SNB-19): 98 µM
- GI50 (SN12C): > 100 µM
- GI50 (A498): 3.26 µM
- LC50 (Caco-2): 96.1 µM
- GI50 (SF-539): 8.86 µM
- GI50 (SW-620): 3.63 µM

SMILES: COCCn1cc(-c2csc(-c3c[nH]c4ccccc34)n2)c2cccnc21
- Activity (MCF7 [4]): 0%
- GI50 (KM12): 0.76 µM
- GI50 (Hs-578T): 9.14 µM
- Activity (MCF7 [1]): Active
- GI50 (LOX IMVI): 3.96 µM
- Activity (MCF7 [2]): Active
- GI50 (NCI-H522): 2.07 µM
- GI50 (BT-549): 4.45 µM
- GI50 (ACHN): 5.6 µM
- GI50 (SF-295): 3.35 µM
- GI50 (PC-3): 6.81 µM
- GI50 (CCRF-CEM): > 100 µM
- GI50 (SR): 3.02 µM
- GI50 (EKVX): 2 µM
- selectivity ratio [5]: 41
- GI50 (NCI-H23): 4.58 µM
- viability at 2 µM (MCF7 [6]): 53.4%
- GI50 (HT-29): 3.19 µM
- GI50 (SK-MEL-2): 7.38 µM
- GI50 (NCI/ADR-RES): 1.76 µM
- GI50 (T47D): 0.42 µM
- GI50 (MCF7 [3]): 1.74 µM
- GI50 (MDA-MB-468): 0.97 µM
- GI50 (UACC-257): > 100 µM
- GI50 (COLO 205): 2.66 µM
- GI50 (SNB-19): 16.2 µM
- GI50 (SN12C): > 100 µM
- GI50 (A498): 3.03 µM
- LC50 (Caco-2): 71.4 µM
- GI50 (SF-539): 5.91 µM
- GI50 (SW-620): 3.52 µM

SMILES: COCCn1cc(-c2csc(-c3c[nH]c4ccc(Br)cc34)n2)c2cccnc21
- Activity (MCF7 [4]): 0%
- GI50 (KM12): 2.74 µM
- GI50 (Hs-578T): 4.44 µM
- GI50 (LOX IMVI): 2.67 µM
- GI50 (NCI-H522): 2.17 µM
- GI50 (BT-549): 4.8 µM
- GI50 (ACHN): 3.04 µM
- GI50 (SF-295): 2.83 µM
- GI50 (PC-3): 3.68 µM
- GI50 (SR): 3.25 µM
- GI50 (EKVX): 2.05 µM
- selectivity ratio [5]: 46
- GI50 (RPMI-8226): 5.14 µM
- GI50 (NCI-H23): 3.21 µM
- viability at 2 µM (MCF7 [6]): 63.6%
- GI50 (HT-29): 3.36 µM
- GI50 (SK-MEL-2): 6.82 µM
- GI50 (NCI/ADR-RES): 2.86 µM
- GI50 (T47D): 1.97 µM
- GI50 (MCF7 [3]): 1.79 µM
- GI50 (MDA-MB-468): 2.34 µM
- GI50 (UACC-257): 8.69 µM
- GI50 (COLO 205): 3.22 µM
- GI50 (SNB-19): 12.2 µM
- GI50 (SN12C): 7.72 µM
- GI50 (A498): 3.02 µM
- LC50 (Caco-2): 83.3 µM
- GI50 (SF-539): 7.34 µM
- GI50 (SW-620): 3.3 µM
